Source: PubChem
Shown are actives, neighbours in structure and some others; about 2.8% of the full set was active somewhere.
SR-BI DiI inh: inhibitors of mouse SR-BI mediated HDL lipid uptake; ldlA[mSR-BI] CHO cells, DiI-HDL uptake fluorescence, 3 h; AID 488896; Q61009; 0.96% of 320,000 active; inhibition, % at 12.5 µM;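 active = mean replicate inhibition of at least 70% and a set share of replicates each scoring 70 or more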
CAL PDZ FP-1: human CAL PDZ-peptide interaction inhibition. AID 504414. purified CAL PDZ, TMR-peptide fluorescence polarization, 1 h. inhibition, % at 20 µM. 0.02% of 330,000 active;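 active = highest replicate inhibition of at least 40%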
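Material: tagged CAL PDZ protein CerCALP, purified; buffer or medium: sodium phosphate/NaCl buffer pH 7.4 with TCEP, IgG, Thesit; also added: fluorescent TMR peptide probe; schedule: 1 h incubation at room temperature before polarization reading; technique: fluorescence polarization from S- and P-plane intensities, G-factor corrected; control set: unlabelled peptide and DMSO controls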
SR-BI uptake up: activators of SR-BI mediated HDL lipid uptake. 0.096% of 320,000 active. CHO ldlA[mSR-BI] cells, DiI-HDL uptake fluorescence, 3 h; 100 = double the neutral-control signal. activation, % at 12.5 µM. AID 504775;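 active = mean replicate activation of at least 60% and every replicate at or above 60%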
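Material – SR-BI-overexpressing, LDLR-lacking CHO cells · Medium – BSA-supplemented, HEPES-buffered Ham's F12, pH 7.4 · Doses – single concentration · Times – compound with DiI-HDL co-incubation, 3 h at 37 °C · Measured by – bottom-read fluorescence, 550/595 nm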
dFosB act-1: mouse delta FosB homodimer activation; purified delta FosB, TAMRA-CDK5 oligo fluorescence polarization; percent of positive-control signal above neutral wells; activation, % at 25 µM; 0.99% of 340,000 active; P13346;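 active = mean activation above about 17%, with every replicate also reaching it, limit read from the data, passing the limit was not always enough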
Target sequence (P13346 whole entry, looked up): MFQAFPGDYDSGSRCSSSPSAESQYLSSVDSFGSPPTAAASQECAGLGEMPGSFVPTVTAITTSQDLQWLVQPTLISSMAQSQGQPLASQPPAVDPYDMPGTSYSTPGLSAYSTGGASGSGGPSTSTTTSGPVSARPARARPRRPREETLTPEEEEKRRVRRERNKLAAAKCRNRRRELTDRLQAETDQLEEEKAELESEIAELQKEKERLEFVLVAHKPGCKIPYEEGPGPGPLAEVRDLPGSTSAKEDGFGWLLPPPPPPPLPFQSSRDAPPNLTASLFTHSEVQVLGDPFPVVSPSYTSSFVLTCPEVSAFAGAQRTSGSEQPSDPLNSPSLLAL
CAL PDZ FP-2: blocks peptide binding to the human CAL PDZ domain; inhibition, % at 24.9 µM; purified CAL PDZ, TMR-peptide fluorescence polarization, 1 h; 0.92% of 300,000 active; Q9HD26;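 active = mean inhibition of at least 30% with at least half of replicates also reaching 30%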
dFosB act-2: enhances mouse delta FosB homodimer binding to DNA; shares compounds with dFosB act-1; purified delta FosB, TAMRA-CDK5 oligo fluorescence polarization; normalised: neutral wells 0, positive control 100; activation, % at 24.9 µM; 2,400 tested, under 10 active;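 active = highest replicate activation at or above 34% and every replicate reaching that threshold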;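 also: higher polarization means more probe DNA bound by delta FosB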
Of the large screens only hits and unclear results are named; the others gave an inactive call (follow-up assays come after a bar, where shown).

Cc1cc(N2CCN(C)CC2)nc2ccc(NC(=S)NCCCN3CCc4ccccc4C3)cc12	dFosB act-1 31 (no result: SR-BI DiI inh, SR-BI uptake up) | dFosB act-2 inactive
CCOC(=O)C1CCN(C(=O)CN(c2ccc3c(c2)OCCO3)S(=O)(=O)c2ccccc2)CC1	none (no result: CAL PDZ FP-2)
Cc1ccc(OCCn2cc(/C=C(\C#N)C(=O)NCC3CCCO3)c3ccccc32)cc1 (stereo not drawn)	none
COc1ccc(NC(=O)c2cc(-c3cccnc3)nc3ccc(C)cc23)cc1OC	none
O=C(NCc1ccc2c(c1)OCO2)C1CCN(C(=O)Nc2ccc(Cl)cc2)CC1	dFosB act-1 20 | dFosB act-2 inactive
O=C(CS(=O)(=O)c1ccc(F)cc1)NCCS(=O)(=O)c1ccccc1	none
Cc1ccc(-n2c(SCC(=O)Nc3cc(C)on3)nc3c([nH]c4ccccc43)c2=O)cc1	dFosB act-1 26 | dFosB act-2 inactive
CCOc1ccc2nc(N(CCN(C)C)C(=O)c3cc4ccccc4cc3OC)sc2c1	dFosB act-1 48.3 | dFosB act-2 inactive
O=C(Cn1c(=O)n(-c2ccc(F)cc2)c(=O)c2sccc21)NC1CCCCC1	dFosB act-1 31 (no result: SR-BI DiI inh, SR-BI uptake up) | dFosB act-2 inactive
CC1(C)C=Cc2cc(-c3coc4cc(O)cc(O)c4c3=O)cc(O)c2O1	none
Cc1cc(C)cc(C(=O)Nc2ccc(NC(=O)Cc3ccccc3)cc2)c1	dFosB act-1 42.7 (no result: CAL PDZ FP-2) | dFosB act-2 inactive
COc1ccccc1NC(=O)Cn1nnc(C(=O)Nc2ccccc2)c1N	dFosB act-1 33 (no result: SR-BI DiI inh, SR-BI uptake up) | dFosB act-2 inactive
CC(=O)Nc1ccc(-c2c(C)cc3oc(=O)cc(-c4ccccc4)c3c2C)cc1	none
CNc1c(NS(=O)(=O)c2ccc(OC)cc2)c(=O)oc2ccccc12	dFosB act-1 31 | dFosB act-2 inactive
CCn1ncc([N+](=O)[O-])c1C(=O)Nc1cc(C)on1	none
Cc1ccccc1Cc1c(C)nc2c(C(=O)N3CCN(Cc4ccc5c(c4)OCO5)CC3)cnn2c1C	none (no result: CAL PDZ FP-1)
COc1ccc(/C=C(\C#N)C(=O)OCC(=O)NCc2ccccc2Cl)cc1	none
C/C(=N\NC(=O)c1nnn(-c2nonc2N)c1-c1ccc2c(c1)OCO2)c1ccc(C)cc1	dFosB act-1 32 | dFosB act-2 inactive
Cc1ccc(SCc2c(C(=O)N/N=C/c3ccccc3)nnn2-c2nonc2N)cc1	dFosB act-1 25 | dFosB act-2 inactive
O=S(=O)([O-])CCC[n+]1c(SCCCS(=O)(=O)O)sc2ccc(Cl)cc21	none
CNc1c(NS(=O)(=O)c2ccc(C(C)(C)C)cc2)c(=O)oc2ccccc12	dFosB act-1 60 (no result: SR-BI DiI inh, SR-BI uptake up) | dFosB act-2 inactive
COc1ccc(Nc2nc(C)nc3c2nnn3Cc2ccccc2Cl)c(OC)c1	none
Cc1ccc(-c2c(C(=O)N/N=C/c3cccc(Cl)c3)nnn2-c2nonc2N)cc1	dFosB act-1 47 | dFosB act-2 inactive
O=C(CSc1nc2c([nH]c3ccccc32)c(=O)n1-c1ccc(F)cc1)NCc1ccco1	dFosB act-1 19 (no result: CAL PDZ FP-2) | dFosB act-2 inactive
CCc1ccc(C(=O)Nc2ccc3c(c2)n(C)c(=O)n3C)cc1	none (no result: CAL PDZ FP-2)
CCN1CCCC1CNC(=O)Cn1cc(C)c(=O)[nH]c1=O (stereo not drawn)	none
Cc1ccc(C(=O)NCCNS(=O)(=O)c2ccccc2)cn1	none
Cc1ccc(/C=N/NC(=O)c2nnn(-c3nonc3N)c2CSc2ccccc2)cc1	dFosB act-1 24 | dFosB act-2 inactive
Cc1cccc(-n2nnnc2SCC(=O)N(CC(C)C)c2c(N)n(CC(C)C)c(=O)[nH]c2=O)c1	dFosB act-1 32 | dFosB act-2 inactive
Clc1ccc(Nc2nc(-c3cccnc3)cs2)cc1	none
O=C1CCCN1CCC(=O)N1CCCC(CO)(Cc2ccccc2)C1 (stereo not drawn)	none
COc1ccc(-c2ccc(=O)n(CC(=O)Nc3ccc4c(c3)OCCO4)n2)cc1	dFosB act-1 22 | dFosB act-2 inactive
O=C(N/N=C/c1ccc([N+](=O)[O-])o1)c1cc2c(ccc3ccccc32)o1	none (no result: CAL PDZ FP-2)
COc1ccc(-c2nnc(SCC(=O)Nc3cccc(Cl)c3)o2)cc1	dFosB act-1 38 | dFosB act-2 inactive
CN(C)CCN(C(=O)/C=C/c1cccs1)c1nc2c(F)cc(F)cc2s1	dFosB act-1 53.1 | dFosB act-2 inactive
